Source: PubChem BioAssay AID504382 (The Scripps Research Institute Molecular Screening Center, 2011)
The campaign covered roughly 2,500 compounds. About 460 (18%) were called active.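 The calls were made as follows: active = mean activation above a cutoff of low control average plus 3 SD from the earlier screen (cut at about 12% in these data); inactive = the rest.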 Not all results are given here.

assay: IANBD-channel fluorescence artefacts in buffer – biochemical, artefact control for cardiac RTF calcium sensitizer project, confirmation (AID 504382); conditions: IANBD fluorescence interference counterscreen, EC20 Ca2+, at 7.2 µM, stronger effect = higher value, scaled: EC20 calcium 0, EC100 calcium 100
Procedure, shortened: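 Also added: EC20 calcium, 0.472 mM; dosing: single nominal 7.2 µM compound dose, 0.7% DMSO final; timing: 15 min, 25 °C; detection: fluorescence intensity, excitation 480 nm, emission 540 nm; replicates: each compound tested in triplicate wells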

Structure (SMILES)	fluorescence artifact activation
COc1cccc(C2C(C#N)=C(N)Oc3cc(C)oc(=O)c32)c1OC (centres undefined)	6.53% (inactive)
CCOc1cc(C2C3=C(CCCC3=O)N(C)C3=C2C(=O)CCC3)cc(Cl)c1O	-0.02% (inactive)
COC(=O)c1c(NC(=O)c2ccnn2C)sc(C)c1C	0.09% (inactive)
CC1CC(C)CN(C(=O)Cn2c(-c3nonc3N)nc3ccccc32)C1 (centres undefined)	0.07% (inactive)
CCN(CC)c1ccc(/C=C(/C#N)C(=O)NCc2ccccc2)o1	0.1% (inactive)
COC(=O)c1ccc(CSc2nnc(NCc3ccccc3)s2)o1	4.53% (inactive)
CCN(CC)C(=O)C(=O)c1c(-c2ccccc2)[nH]c2ccccc12	6.52% (inactive)
Cn1c(/C(C#N)=C/c2ccc(-c3ccc(S(N)(=O)=O)cc3)o2)nc2ccccc21	0.08% (inactive)
COc1ccc(NC(=O)C(c2ccc(C)cc2)N(C)C(=O)Cc2cccs2)cc1 (centres undefined)	0.03% (inactive)
COc1ccc(CNC(=O)C(C#N)c2nc3ccccc3nc2N2CCCC2)cc1 (centres undefined)	-0.08% (inactive)
CCN(CC)C(=O)Cn1c(C)c(/C=C/c2cc[n+](C)cc2)c2ccccc21	0.06% (inactive)
COC(=O)[C@H](C)NC(=O)c1cc2c(cn1)[nH]c1ccccc12	0.32% (inactive)
Cc1ccc(NC(=O)COC(=O)c2csc3c2CCC(C)C3)cc1S(=O)(=O)N1CCCCC1 (centres undefined)	1.08% (inactive)
CCOC(=O)C(=O)Nc1nnc(COc2ccccc2)s1	-0.01% (inactive)
Cc1ccccc1N(CC(N)=O)S(C)(=O)=O	-0.02% (inactive)
CC1=CC(=C(C#N)c2nc3ccccc3s2)C=C(C)N1c1ccc(F)cc1	11.2% (inactive)
O=C(N/N=C/c1ccc([N+](=O)[O-])cc1)c1cc(-c2ccc3c(c2)OCO3)n[nH]1	0.03% (inactive)
Cc1c(Br)c(C(=O)N2CCc3ccccc32)nn1C	0.13% (inactive)
C#CCOCCOCCOCCNc1nc(N2CCN(C(=O)CCCCCCCCCCNC(=O)[C@@H](CCSC)n3cc(CCO)nn3)CC2)nc(N2CCN(C(=O)CCCCCCCCCCNC(=O)[C@H](CCSC)n3cc(CCO)nn3)CC2)n1	0.15% (inactive)
Cc1nc(NC(=O)C(Cl)Cl)sc1C(=O)N(C)C	0.56% (inactive)
COc1cccc2c1OC1(C)CC2NC(=O)N1Cc1ccccc1 (centres undefined)	1.11% (inactive)
O=C(CS(=O)(=O)c1cn(Cc2ccc(F)cc2)c2ccccc12)N1CCOCC1	-0.02% (inactive)
CC1CC(C)CN(C(=O)COC(=O)CCc2nc3ccccc3c(=O)[nH]2)C1 (centres undefined)	-0.03% (inactive)
Cc1cc(C)nc(SCCCNCc2ccc(Br)cc2)n1	-0.01% (inactive)
COc1ccc(C(=O)/C=C/c2cn(CC(O)CN3CCOCC3)c3ccccc23)cc1 (centres undefined)	6.56% (inactive)

Structure (SMILES)	fluorescence artifact activation
O=C(O)c1cc(NCc2ccc(F)cc2)ccc1N1CCOCC1	18.7% (active)
C=CCn1c(SCC(=O)Nc2nccs2)nnc1-c1ccco1	0.29% (inactive)
CCOC(=O)C1CCCN(C2=NC(=O)/C(=C/c3ccc(O)c(OC)c3)S2)C1 (centres undefined)	0.04% (inactive)
CC(=O)Nc1sc(/C(C#N)=C/c2ccc(Cl)c(Cl)c2)nc1-c1ccc(C)cc1	-0.03% (inactive)
COc1cccc(C2C=C(c3ccc(Br)s3)Nc3ncnn32)c1OC (centres undefined)	-0.01% (inactive)
COc1ccc(N2CCN(C(=O)Cn3nnc(-c4ccccc4N)n3)CC2)cc1	20.6% (active)
CC(=O)[C@H]1[C@H](C#N)C[C@H]2[C@@H]3CC=C4C[C@@H](O)CC[C@]4(C)[C@H]3CC[C@@]21C	10.9% (inactive)
COC(=O)C(C)n1cnc2c(nnn2Cc2ccc(Cl)cc2)c1=O (centres undefined)	0.03% (inactive)
CC(=O)Nc1ccc2nc3c(=O)n(C)c(=O)n(C)c3nc2c1	1.77% (inactive)
COc1cccc2c1C(=O)c1c(O)c3c(c(O)c1C2=O)C[C@@](O)(C(=O)CO)C[C@@H]3O[C@H]1C[C@H](N)[C@H](O)[C@H](C)O1	-0.07% (inactive)
Cc1oc(-c2cc3c(cc2Cl)OCO3)nc1CN1CCCC(C(=O)N2CCOCC2)C1 (centres undefined)	190% (active)
COc1ccc(C(=O)NCC(=O)N2CCN(C(=O)c3ccco3)CC2)cc1OC	23.6% (active)
CCSc1cc(N2CCCC2)nc(-c2ccc(Cl)cc2)n1	0.62% (inactive)
CC(C)c1ccc(C2c3[nH]c4ccccc4c3C[C@H]3C(=O)N(c4ccccc4C(=O)N4CCC(C(=O)O)CC4)C(=O)N23)cc1 (some centres undefined)	0.07% (inactive)
CCC/C(C#Cc1ccc(N(C)C)cc1)=C1/c2ccccc2C(=O)N1c1ccccc1	17.9% (active)
Nc1ccc(S(N)(=O)=O)cc1N	196% (active)
CCOc1ccc(Cn2nnc(C(=O)NCCc3ccccc3)c2N)cc1	40.2% (active)
O=c1ccc2c(-c3ccccc3)c3ccc(O)cc3oc-2c1	12.3% (active)
O=C(O)c1cccc2c1-c1c(cccc1[N+](=O)[O-])C2	706% (active)
O=C(CNCc1cccs1)Nc1cc(S(=O)(=O)N2CCCC2)ccc1Cl	4.18% (inactive)
NC(=O)c1c[nH]c2ccccc12	288% (active)
O=C(CN1CCN(c2ccccc2)CC1)Nc1cccc(C(F)(F)F)c1	0.02% (inactive)
N#C/C(=C\c1ccc(N2CCOCC2)o1)C(=O)NC1CCCCC1	10.5% (inactive)
COC(=O)c1ccc(S(=O)(=O)N(CCO)Cc2ccccc2)n1C	-0.01% (inactive)
